# Compound activity deposited in PubChem by several laboratories.
# Most compounds without a hit are left out; they make up all but 2% or so of the library.
# Plk1 PBD FP – Plk1 (human) PBD binding inhibition; P53350; Plk1 PBD phosphopeptide binding, fluorescence polarization; inhibition, %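 (tested at about 20 µM)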; actives 0.13% (n = 97,000); AID 693; in the data active = inhibition above about 34%, passing the limit was not always enough
# Target sequence (P53350 whole entry, looked up): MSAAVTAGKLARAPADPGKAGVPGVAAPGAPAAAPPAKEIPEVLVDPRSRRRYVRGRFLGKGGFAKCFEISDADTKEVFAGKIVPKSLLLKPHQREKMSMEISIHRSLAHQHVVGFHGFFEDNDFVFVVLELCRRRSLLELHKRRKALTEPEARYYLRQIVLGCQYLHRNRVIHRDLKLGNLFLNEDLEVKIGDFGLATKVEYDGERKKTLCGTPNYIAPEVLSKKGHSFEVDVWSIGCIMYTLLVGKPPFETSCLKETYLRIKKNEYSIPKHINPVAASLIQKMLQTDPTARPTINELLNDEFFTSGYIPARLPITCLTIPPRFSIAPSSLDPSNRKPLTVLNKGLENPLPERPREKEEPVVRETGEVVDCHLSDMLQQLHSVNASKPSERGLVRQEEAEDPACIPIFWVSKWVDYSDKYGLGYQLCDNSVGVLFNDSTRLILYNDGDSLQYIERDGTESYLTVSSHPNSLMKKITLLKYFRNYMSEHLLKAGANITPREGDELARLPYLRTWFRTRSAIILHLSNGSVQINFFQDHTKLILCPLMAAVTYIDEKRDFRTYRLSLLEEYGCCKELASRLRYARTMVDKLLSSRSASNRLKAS
# PLK1 kinase inh – PLK1 (human) kinase inhibition; recombinant PLK1 kinase, TR-FRET peptide phosphorylation; actives 0.53% (n = 97,000); inhibition, % at 10 µM; P53350;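 active = inhibition of 50% or more in the single-concentration screen; inactive = inhibition below 50%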;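 note: 0% = DMSO max control and 100% = H-89 dihydrochloride min control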
# PTPN22 act – LYP (human) phosphatase activation | Q9Y2R2 | recombinant LYP, DiFMUP fluorescence; 0 = plate median, 100 = signal doubled | activation, % at 2 µM | actives 0.11% (n = 96,000);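 active = activation at 2 µM above a set limit, the mean plus 5 SD, cut at about 37% in these data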
# EphB4 antag – antagonists of human EphB4-ephrin-B2 interaction; EphB4 LBD / TNYL-RAW-Alexa532 peptide, fluorescence polarization; inhibition, % at 7 µM; actives 0.15% (n = 97,000); AID 720;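 active = inhibition above the screen-wide mean inhibition plus 3 SD, cut at about 15% in these data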;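 note: 0% = DMSO wells and 100% = excess unlabeled TNYL-RAW peptide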
# HIV Rev-RRE inh – HIV Rev-RRE protein-RNA interaction inhibition | P05866 | Rev peptide-RRE RNA binding, FRET | inhibition, % at 8 µM | actives 0.79% (n = 97,000) | AID 704;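 active = inhibition above the screen-wide mean plus 3 SD, cut at about 35% in these data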;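 note: 0% = median DMSO wells and 100% = median Neomycin B control wells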
#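 Test system – labelled RRE RNA duplex and labelled Rev peptide · Reagent – labelled Rev peptide · Doses – one concentration, 8 µM nominal · Incubation – 5 + 15 min at 25 °C · Signal – FRET fluorescence readout · Read-out basis – % inhibition of FRET ratio versus controls · Control set – DMSO wells as 0% and neomycin B wells as 100% inhibition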
# LYP inh 2 – blocks human PTPN22 phosphatase activity | recombinant LYP catalytic domain, DiFMUP fluorescence | Q9Y2R2 | inhibition, % at 2 µM | actives 0.21% (n = 96,000);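 active = inhibition at 2 µM at or above a set limit, the screen mean plus 3 SD, cut at about 24% in these data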;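 note: 0% = DMSO with enzyme and 100% = enzyme fully blocked by orthovanadate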
# Numbers without * were called inactive; / = no result given; [ ] = another dose, or the depositor's remark.
SMILES,Plk1 PBD FP,PLK1 kinase inh,PTPN22 act,EphB4 antag,HIV Rev-RRE inh,LYP inh 2
CN(C)c1ccc(C2N3CC4(C)CN2CC(C)(C3)C4O)cc1 (stereo not given),-19,62*,/,-12,4,/
C/C(=C1/SC(N2CCOCC2)=NC1=O)c1ccc(Br)cc1,-7,-3,3,2,-2,-5
CC12CN3CC(C)(CN(C1)C3c1ccc(Cl)cc1Cl)C2O (stereo not given),11,-5,2,-2,1,0
Cc1ccc(CN=Cc2[nH]c3ccc(Br)c(Cl)c3c2O)cc1,-108,-16,-11,-1,116*[fluorescence artefact?],13
Cc1ccnc(N2C(=O)c3cccc4c([N+](=O)[O-])ccc(c34)C2=O)c1,2,-3,6,2,45*,-8
COc1ccc(/C=C2\C(=O)N(c3nc(-c4ccc(Br)cc4)cs3)N=C2c2ccccc2)cc1,9,-8,-2,-2,5,-1
CCN(CC)C(=O)c1sc2nc(-c3cccs3)cc(-c3ccc(Cl)cc3)c2c1N,-14,-28,1,-3,14,-5
COc1cc(OC)cc(C(=O)Nc2ccccc2C(=O)N2CCCC2)c1,9,-7,-51,-2,-2,52*
Cc1ccc(-n2c(O)c(/C=N/n3cnnc3)c3ccccc3c2=O)cc1,-11,-4,-6,-2,7,3
Cc1ccc(C)c(OCC(=O)N/N=C/c2c(C)nn(-c3ccccc3)c2Cl)c1,6,-1,-29,-2,2,28*
CCCOC(=O)Nc1nc2ccccc2o1,-44,-13,-7,12,38*,5
CC[n+]1c(/C=C/C=C/N(C(C)=O)c2ccccc2)sc2ccccc21,-220,-23,-6,-23,129*[fluorescence artefact?],8
COc1cc(CC(=O)OCC(=O)c2ccc3c(c2)OCCO3)cc(OC)c1OC,-2,-11,1,-6,6,-5
Nc1c(S(=O)(=O)c2ccccc2)c2nc3ccccc3nc2n1Cc1ccco1,-20,-2,-16,-6,43*,14
CCOc1cc(/C=C2\C(=O)N(c3nc(-c4ccc(Br)cc4)cs3)N=C2c2ccccc2)ccc1O,4,-20,-17,6,58*,19
COc1ccccc1NS(=O)(=O)c1cc([N+](=O)[O-])ccc1N/N=C/c1c(C)[nH]c2ccccc12,7,-9,3,2,66*[fluorescence artefact?],-2
COc1ccc2ccccc2c1/C=N\n1c(C)cc(C)c(C(N)=O)c1=O,-15,-10,-1,-6,5,3
CCCNc1cc(=O)n(C)c(=O)n1C,11,-2,-26,-1,1,25*
COc1cccc(N2CCN(CC(=O)c3c(C)[nH]c4ccccc34)CC2)c1,-2,-1,-4,-4,8,6
CCC1=NN2C(=N)/C(=C\c3ccc(SCc4ccco4)o3)C(=O)N=C2S1,-23,-15,0,0,36*,3
CN(C)c1nccc(Nc2ccccc2)c1C#N,-14,-3,5,16*,-2,-4
COc1cnc(-c2ccccn2)nc1Sc1ccc(Cl)cc1,27,-40,-28,-2,5,30*
O=C1c2ccccc2C(=O)C1c1ccnc2ccccc12,-11,-7,-3,4,9,4
CCOc1cc(-c2c(C#N)c(N)nc3c2CCCC3C)ccc1O (stereo not given),2,-2,-3,0,9,2
O=C(CCNS(=O)(=O)c1cccs1)Nc1nccs1,10,19,6,-2,6,-8
SMILES,Plk1 PBD FP,PLK1 kinase inh,PTPN22 act,EphB4 antag,HIV Rev-RRE inh,LYP inh 2
O=C(Cc1n[nH]c(=O)c2ccccc12)NCc1ccccn1,-2,-5,-6,-3,5,2
O=S(=O)(c1ccc2ccccc2c1)N1C=CC(C(F)(F)F)=NCC1,-28,-4,-4,-1,24,7
CCNc1oc(COc2cccc(C)c2)nc1C#N,16,-8,2,-4,-1,-2
C=CCNC(=O)C1CCN(c2c([N+](=O)[O-])cc(C(F)(F)F)cc2[N+](=O)[O-])CC1,-36,-6,-4,2,1,7
CCCCC(=O)OCCNC(=O)c1cc2ccccc2oc1=O,-11,2,6,6,10,-7
COc1ccc(C(=O)c2sc3nc(-c4ccccc4)ccc3c2N)cc1OC,-21,-22,-23,-3,97*[fluorescence artefact?],25*
Oc1sc(C=Nc2ccc(F)cc2)c2ccccc12,-8,-10,0,-4,109*[fluorescence artefact?],1
c1ccc(Nc2ccc3c4c(cccc24)CC3)cc1,-2,-13,2,-5,9,-3
Oc1c(C=Nc2cccnc2)sc2ccccc12,-21,-10,1,-2,23,-3
Cc1ccc(NC(=O)CN2C(=O)S/C(=C\c3cccn3-c3cccc(C(=O)O)c3)C2=O)c(C)c1,1,-8,-48,-9,-2,50*
N#CC1=C(N)SC(N)=C(C#N)C1c1ccnc2ccccc12,-21,-5,2,1,60*,-4
Cc1nnc(-c2ccccc2)c(=O)n1/N=C/c1c(O)ccc2ccccc12,-2,-59,-2,7,130*[fluorescence artefact?],6
c1ccc(-c2nn3c(Cn4cnc5ccccc54)nnc3s2)cc1,-2,-12,0,2,2,-1
CCS(=O)(=O)n1nc(-c2ccc(Cl)cc2)nc1SC,-4,-7,-11,1,6,9
O=C1c2ccccc2-c2onc3c(Oc4ccccc4)cc(O)c1c23,-26,7,-4,0,4,5
CN1CCc2nc(SCC(=O)Nc3cccc(F)c3)c(C#N)c(-c3cccs3)c2C1,-50,-6,2,-3,56*,2
Nc1ccc2c3c(cccc13)CC2,-5,-1,-8,-2,47*,6
CCCCCCc1cc2cc(C(=O)NC)c(=N)oc2cc1O,-11,-3,-5,0,70*,4
CCNc1ccc2noc3c2c1C(=O)c1ccccc1-3,7,14,-11,95*[fluorescence artefact?],138*[fluorescence artefact?],13
N#C/C(=C\c1cc([N+](=O)[O-])c(N2CCOCC2)cc1N1CCOCC1)c1nc2ccccc2[nH]1,13,-10,5,0,7,-7
CCOC(=O)c1ccc(NC(=O)Nc2ccc(OC)c(OC)c2)cc1,-6,51*,4,-3,4,-3
